Source: ChEMBL document CHEMBL1157630, “A class of novel Schiff's bases: Synthesis, therapeutic action for chronic pain, anti-inflammation and 3D QSAR analysis” (2010)

Assays:
Assay type in all cases: functional
Mus musculus [1] = experiment: Analgesic activity in ICR mouse assessed as increase in pain threshold variation at 0.2 umol/kg, ip administered as single dose measured after 60 mins by tail flick test
In short: (§1)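 Mice were housed 12/12 h light/dark at 21 ± 2 °C for one day, then given a single dose. Tail-flick basal threshold was read four times, then every 30 min up to 180 min, with a 10 s cut-off. PTV = (post-dose threshold − basal)/basal. n = 12, mean ± SD%, one-way ANOVA against saline vehicle at each time point.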

Mus musculus [2] = experiment: Analgesic activity in ICR mouse assessed as increase in pain threshold variation at 2 umol/kg, ip administered as single dose measured after 120 mins by tail flick test; details: in the assay text read “po administered” for “ip administered”; in short: as §1
Mus musculus [3] = experiment: Antiinflammatory activity in ICR mouse assessed as inhibition of xylene-induced ear edema at 10 umol/kg, po
In short: (§2)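 Male ICR mice (20 ± 2 g), 12 per group, were dosed orally: test agents as suspensions in normal saline, aspirin in CMC. After 30 min, 0.03 ml xylene was applied to both surfaces of the right ear, with the left ear as control. After 2 h the mice were killed, 8 mm ear discs were weighed, and edema was taken as right minus left weight.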

Mus musculus [4] = experiment: Analgesic activity in ICR mouse assessed as increase in pain threshold variation at 20 umol/kg, po administered as single dose measured after 120 mins by tail flick test
In short: (§3)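 Tail-flick test in mice housed 12/12 h light/dark at 21 ± 2 °C for one day. A single oral dose of 20 µmol/kg was given in 0.2 ml normal saline; vehicle controls got saline alone. Basal threshold was measured four times, then every 30 min to 180 min, with a 10 s cut-off. PTV = (post − basal)/basal. n = 12, mean ± SD%, one-way ANOVA.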

Mus musculus [5] = experiment: Analgesic activity in ICR mouse assessed as increase in pain threshold variation at 20 umol/kg, po administered as single dose measured after 60 mins by tail flick test; in short: as §3
Mus musculus [6] = experiment: Analgesic activity in ICR mouse assessed as increase in pain threshold variation at 2 umol/kg, ip administered as single dose measured after 180 mins by tail flick test; in short: as §1
Mus musculus [7] = experiment: Analgesic activity in ICR mouse assessed as increase in pain threshold variation at 0.2 umol/kg, ip administered as single dose measured after 150 mins by tail flick test; details: in the assay text read “po administered” for “ip administered”; in short: as §1
Mus musculus [8] = experiment: Analgesic activity in ICR mouse assessed as increase in pain threshold variation at 2 umol/kg, ip administered as single dose measured after 30 mins by tail flick test; details: in the assay text read “po administered” for “ip administered”; in short: as §1
Mus musculus [9] = experiment: Analgesic activity in ICR mouse assessed as increase in pain threshold variation at 20 umol/kg, po administered as single dose measured after 180 mins by tail flick test; in short: as §3
Mus musculus [10] = experiment: Analgesic activity in ICR mouse assessed as increase in pain threshold variation at 20 umol/kg, po administered as single dose measured after 30 mins by tail flick test; in short: as §3
Mus musculus [11] = experiment: Analgesic activity in ICR mouse assessed as increase in pain threshold variation at 0.2 umol/kg, ip administered as single dose measured after 120 mins by tail flick test; in short: as §1
Mus musculus [12] = experiment: Analgesic activity in ICR mouse assessed as increase in pain threshold variation at 0.2 umol/kg, ip administered as single dose measured after 90 mins by tail flick test; in short: as §1
Mus musculus [13] = experiment: Analgesic activity in ICR mouse assessed as increase in pain threshold variation at 2 umol/kg, ip administered as single dose measured after 60 mins by tail flick test; details: in the assay text read “po administered” for “ip administered”; in short: as §1
Mus musculus [14] = experiment: Analgesic activity in ICR mouse assessed as increase in pain threshold variation at 20 umol/kg, po administered as single dose measured after 150 mins by tail flick test; in short: as §3
Mus musculus [15] = experiment: Analgesic activity in ICR mouse assessed as increase in pain threshold variation at 2 umol/kg, ip administered as single dose measured after 90 mins by tail flick test; details: in the assay text read “po administered” for “ip administered”; in short: as §1
Mus musculus [16] = experiment: Analgesic activity in ICR mouse assessed as increase in pain threshold variation at 20 umol/kg, po administered as single dose measured after 90 mins by tail flick test; in short: as §3
Mus musculus [17] = experiment: Analgesic activity in ICR mouse assessed as increase in pain threshold variation at 0.2 umol/kg, ip administered as single dose measured after 180 mins by tail flick test; details: in the assay text read “po administered” for “ip administered”; in short: as §1
Mus musculus [18] = experiment: Analgesic activity in ICR mouse assessed as increase in pain threshold variation at 2 umol/kg, ip administered as single dose measured after 150 mins by tail flick test; details: in the assay text read “po administered” for “ip administered”; in short: as §1
Mus musculus [19] = experiment: Antiinflammatory activity in ICR mouse assessed as inhibition of xylene-induced ear edema at 5 umol/kg, po; in short: as §2
Mus musculus [20] = experiment: Antiinflammatory activity in ICR mouse assessed as inhibition of xylene-induced ear edema at 20 umol/kg, po; in short: as §2
Mus musculus [21] = experiment: Analgesic activity in ICR mouse assessed as increase in pain threshold variation at 0.2 umol/kg, ip administered as single dose measured after 30 mins by tail flick test; in short: as §1
Mus musculus [22] = experiment: Analgesic activity in ICR mouse assessed as increase in pain threshold variation at 165 umol/kg, po administered as single dose measured after 90 mins by tail flick test
Mus musculus [23] = experiment: Antiinflammatory activity in ICR mouse assessed as inhibition of xylene-induced ear edema at 165 umol/kg, po; in short: as §2
Mus musculus [24] = experiment: Analgesic activity in ICR mouse assessed as increase in pain threshold variation at 165 umol/kg, po administered as single dose measured after 180 mins by tail flick test
Mus musculus [25] = experiment: Analgesic activity in ICR mouse assessed as increase in pain threshold variation at 165 umol/kg, po administered as single dose measured after 150 mins by tail flick test
Mus musculus [26] = experiment: Analgesic activity in ICR mouse assessed as increase in pain threshold variation at 165 umol/kg, po administered as single dose measured after 30 mins by tail flick test
Mus musculus [27] = experiment: Analgesic activity in ICR mouse assessed as increase in pain threshold variation at 165 umol/kg, po administered as single dose measured after 60 mins by tail flick test
Mus musculus [28] = experiment: Analgesic activity in ICR mouse assessed as increase in pain threshold variation at 165 umol/kg, po administered as single dose measured after 120 mins by tail flick test
Mus musculus [29] = experiment: Analgesic activity in ICR mouse assessed as increase in pain threshold variation at 20 umol/kg, ip administered as single dose measured after 30 mins by tail flick test
In short: (§4)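 Mice were housed on a 12/12 light/dark cycle at 21 ± 2 °C for one day before use. Each got a single intraperitoneal dose of 20 µmol/kg in normal saline; vehicle controls got […]. Tail-flick basal threshold was read four times, then every 30 min to 180 min with a 10 s cut-off. PTV = (post-dose threshold − basal)/basal. n = 12, mean ± SD, one-way ANOVA.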

Mus musculus [30] = experiment: Analgesic activity in ICR mouse assessed as increase in pain threshold variation at 20 umol/kg, ip administered as single dose measured after 180 mins by tail flick test; in short: as §4
Mus musculus [31] = experiment: Analgesic activity in ICR mouse assessed as increase in pain threshold variation at 20 umol/kg, ip administered as single dose measured after 90 mins by tail flick test; in short: as §4
Mus musculus [32] = experiment: Analgesic activity in ICR mouse assessed as increase in pain threshold variation at 20 umol/kg, ip administered as single dose measured after 120 mins by tail flick test; in short: as §4
Mus musculus [33] = experiment: Analgesic activity in ICR mouse assessed as increase in pain threshold variation at 20 umol/kg, ip administered as single dose measured after 60 mins by tail flick test; in short: as §4
Mus musculus [34] = experiment: Analgesic activity in ICR mouse assessed as increase in pain threshold variation at 20 umol/kg, ip administered as single dose measured after 150 mins by tail flick test; in short: as §4

SMILES	inhibition in vivo at 10 µmol/kg (Mus musculus [3]) [%]	Activity (Mus musculus [4]) [%]	Activity (Mus musculus [5]) [%]	Activity (Mus musculus [9]) [%]	Activity (Mus musculus [10]) [%]	Activity (Mus musculus [14]) [%]	Activity (Mus musculus [16]) [%]	inhibition in vivo at 5 µmol/kg (Mus musculus [19]) [%]	inhibition in vivo at 20 µmol/kg (Mus musculus [20]) [%]	other results
COC(=O)[C@H](C)/N=C/C=C/N[C@@H](C)C(=O)OC	41.9	53.33	32.49	42.29	32.26	44.71	48.4	14.8	53.1	Activity (Mus musculus [1]): 16.79%; Activity (Mus musculus [2]): 35.87%; Activity (Mus musculus [6]): 27.31%; Activity (Mus musculus [7]): 20.27%; Activity (Mus musculus [8]): 24.58%; Activity (Mus musculus [11]): 22.08%; Activity (Mus musculus [12]): 17.41%; Activity (Mus musculus [13]): 25%; Activity (Mus musculus [15]): 30.94%; Activity (Mus musculus [17]): 18.8%; Activity (Mus musculus [18]): 28.25%; Activity (Mus musculus [21]): 12.24%
COC(=O)[C@H](C)N		11.55	12.66	11.44	7.37	11.01	12.02			
CCC(C)[C@H](/N=C/C=C/N[C@H](C(=O)OC)C(C)CC)C(=O)OC (some centres not stated)	68	41.65	19.68	32.75	18.66	34.89	34.31	48.9	77.6	
COC(=O)[C@H](CC(C)C)/N=C/C=C/N[C@@H](CC(C)C)C(=O)OC	80.9	45.12	29.79	41.84	26.52	42.38	40.37	73.1	88.6	
COC(=O)[C@H](CCSC)/N=C/C=C/N[C@@H](CCSC)C(=O)OC		23.37	29.93	21.18	28.73	22.05	31.61		25.4	
COC(=O)[C@H](Cc1ccccc1)/N=C/C=C/N[C@@H](Cc1ccccc1)C(=O)OC	25.4	40.67	28.92	30.66	28.22	35.33	35.82	12.9	36.8	
COC(=O)[C@H](COCc1ccccc1)/N=C/C=C/N[C@@H](COCc1ccccc1)C(=O)OC		37.48	34.87	33.33	32.18	34.17	36.24		55	
COC(CC(OC)OC)OC		11.93	11.84	11.89	6.22	11.8	12.15			
CC(=O)Oc1ccccc1C(=O)O [ASPIRIN]										Activity (Mus musculus [22]): 19.79%; inhibition in vivo at 165 µmol/kg (Mus musculus [23]): 65.1%; Activity (Mus musculus [24]): 14.65%; Activity (Mus musculus [25]): 14.59%; Activity (Mus musculus [26]): 12.88%; Activity (Mus musculus [27]): 18.69%; Activity (Mus musculus [28]): 16.46%
CN1CC[C@]23c4c5ccc(O)c4O[C@H]2[C@@H](O)C=C[C@H]3[C@H]1C5 [MORPHINE]										Activity (Mus musculus [29]): 147%; Activity (Mus musculus [30]): 32.9%; Activity (Mus musculus [31]): 122.7%; Activity (Mus musculus [32]): 64.9%; Activity (Mus musculus [33]): 177.6%; Activity (Mus musculus [34]): 36.7%
